High-throughput results from PubChem.
T cruzi growth-1 – T. cruzi intracellular proliferation inhibitors, primary screen, cell-based, beta-gal Tulahuen parasites, NIH3T3 host, luminescence | 77,000 tested, 5.9% active | AID 624255, 2012 | T. cruzi beta-gal in NIH3T3, GalScreen luminescence, 90 h | inhibition, % at 8.34 µM;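 active means mean inhibition above about 93%, with at least 55% of replicates each passing it, limit read from the data, passing the limit was not always enough; inconclusive means only one of those two conditions holds; inactive means neither condition holds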
GASC1 inh – inhibitors of GASC-1 (KDM4C) histone demethylase, primary screen, biochemical, single concentration HTS; Lysine-specific demethylase 4C (Homo sapiens), Q9H3R0; GST-KDM4C 2-372, H3K9me3 peptide, LANCE TR-FRET; inhibition, % at 12.5 µM; 96,000 tested, 0.15% active; AID 720574, 2013;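 active means mean replicate inhibition above about 25%, with at least 55% of replicates also reaching it, limit read from the data, passing the limit was not always enough; inconclusive means only one of those two conditions met; inactive means neither condition met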
Target sequence (Q9H3R0 2-372 limits assumed): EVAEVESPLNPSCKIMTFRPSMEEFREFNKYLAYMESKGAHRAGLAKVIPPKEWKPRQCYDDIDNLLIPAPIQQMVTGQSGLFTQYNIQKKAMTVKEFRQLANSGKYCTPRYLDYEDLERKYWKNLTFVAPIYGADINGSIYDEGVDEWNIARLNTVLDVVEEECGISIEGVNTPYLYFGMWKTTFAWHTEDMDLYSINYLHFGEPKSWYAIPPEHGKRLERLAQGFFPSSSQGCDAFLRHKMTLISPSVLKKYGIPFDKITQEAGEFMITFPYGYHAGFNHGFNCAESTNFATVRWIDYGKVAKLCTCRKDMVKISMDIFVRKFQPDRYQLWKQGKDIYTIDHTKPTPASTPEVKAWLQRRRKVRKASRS
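Material: GST-tagged GASC-1 (JMJD2C) catalytic fragment, aa 2-372 / Quantity: enzyme final amount 10 nM / Medium: HEPES buffer, pH 7.5, plus ascorbate / Doses: one test concentration per compound / Incubation: 30 min reaction, 60 min detection, RT / Measured by: LANCE TR-FRET / Read-out: inhibition from TR-FRET ratio decrease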
IDH1 mut inh – inhibitors of IDH1 R132H reductase, primary screen, biochemical, plate reader, single point; inhibition, % at 10 µM; AID 624101, 2012; 70,000 tested, 0.18% active; Isocitrate dehydrogenase [NADP] cytoplasmic (Homo sapiens), O75874; diaphorase/resazurin fluorescence, 60 min; in the data active means inhibition above about 34%; inconclusive means no clear call, values can overlap the other calls; inactive means below about 11%;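 further: 0% = DMSO and 100% = no enzyme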
Pf Dd2 growth – P. falciparum Dd2 growth inhibitors, primary screen, SYBR Green fluorescence, single dose replicates; 72 h; hits give low values; activity change, % at 10 µM; 94,000 tested, 2.3% active; in the data active means activity change below about -80%; inconclusive means no clear call, values can overlap the other calls
T cruzi growth-2 – T. cruzi intracellular proliferation inhibitors, confirmation, cell-based, NIH3T3 host, beta-gal parasite, luminescence, cherry-pick | shares compounds with T cruzi growth-1 | T. cruzi beta-gal in NIH3T3, GalScreen luminescence, 90 h | inhibition, % at 8.35 µM | 5,600 tested, 72% active;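 active means mean replicate inhibition above about 95% and at least 55% of replicates individually reaching it, limit read from the data; inconclusive means only one of the two criteria is met; inactive means neither criterion is met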
T cruzi growth-3 – inhibitors of intracellular T. cruzi replication, confirmation, NIH3T3 host cells, beta-gal parasites, cherry-pick, set 2. shares compounds with T cruzi growth-1. T. cruzi beta-gal in NIH3T3, GalScreen luminescence, 90 h. inhibition, % at 2.09 µM. 5,600 tested, 21% active;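 active means mean inhibition above about 95%, with at least 55% of replicates also reaching it, limit read from the data; inconclusive means meets just one of the two conditions; inactive means meets neither condition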;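 further: plate controls were neutral control median for no effect and positive control median for full effect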
3T3 cytotox – cytotoxicity in mouse NIH/3T3 fibroblasts, confirmation, cytotoxicity control for T. cruzi proliferation inhibitor project, cell-based, cherry-pick, single point. NIH/3T3 viability, CellTiter-Glo ATP luminescence, 90 h. shares compounds with T cruzi growth-1. cytotoxicity (signal decrease), % at 8.35 µM. 5,600 tested, 14% active. AID 651742, 2012;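 active means mean signal decrease across replicates above about 35% based on untreated-well scatter, with enough replicates individually passing, limit read from the data; inconclusive means no rule stated though some were filed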;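 further: 0% = median of neutral control wells and 100% = median of positive control wells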
NIH3T3 tox 2 – NIH/3T3 fibroblast cytotoxicity, confirmation, cytotoxicity control, cell-based, cherry-pick, single point, set 2. shares compounds with T cruzi growth-1. NIH/3T3 viability, CellTiter-Glo ATP luminescence, 90 h. inhibition, % at 24.9 µM. 5,600 tested, 56% active. AID 651744, 2012;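 active means mean loss of cell viability signal at or above a set limit, and enough replicates individually reaching it; inconclusive means meets only the mean limit or only the replicate share; inactive means meets neither condition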;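 further: 0% = median of neutral control wells and 100% = median of positive control wells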
Numbers without * were called inactive; ? = inconclusive; / = not tested or not shown. Sampled rows, rich in hits. Any-hit rate of the full collection: about 5.9%.

SMILES	T cruzi growth-1	GASC1 inh	IDH1 mut inh	Pf Dd2 growth	T cruzi growth-2	T cruzi growth-3	3T3 cytotox	NIH3T3 tox 2
O=C(Cc1ccccn1)N1CCCCN2[C@H](CO)[C@@H](c3ccc(Br)cc3)[C@H]2C1	105*	1	/	19	-3	-14	4	-1
C/C=C/c1ccc([C@@H]2[C@@H](CO)N3CCCCN(C(=O)Cc4cccnc4)C[C@H]23)cc1	52	0	/	16	/	/	/	/
COc1ccc(-c2ccc([C@@H]3[C@H](CO)N4CCCCN(C(=O)Cc5ccccc5)C[C@@H]34)cc2)cc1	99*	-2	/	-30	104*	78	26	106*
CCCC#Cc1ccc([C@H]2[C@H]3CN(C(=O)Cc4ccccn4)CCCCN3[C@H]2CO)cc1	119*	-1	/	-10	90	41	-3	23
COc1cccc(-c2ccc([C@H]3[C@@H](CO)N4CCCCN(C(=O)Cc5ccncc5)C[C@@H]34)cc2)c1	111*	0	/	-51	110*	49	12	24
N#Cc1ccc(-c2ccc([C@@H]3[C@H](CO)N4CCCCN(C(=O)Cc5ccccc5)C[C@@H]34)cc2)cc1	92	0	/	-26	/	/	/	/
CCCCC/C=C/C/C=C/C/C=C/C/C=C/CCCC(=O)NCCCC(=O)O	/	/	0	/	/	/	/	/
C=C1[C@@H](C)[C@H]2[C@H](Cc3ccccc3)NC(=O)[C@]23[C@H](OC(C)=O)C=C[C@](C)(O)C(=O)[C@@H](C)C/C=C/[C@H]3[C@@H]1O	/	/	1	/	/	/	/	/
O=C(Cc1ccccn1)N1CCCCN2[C@@H](CO)[C@H](c3ccc(C#Cc4ccccc4)cc3)[C@@H]2C1	114*	-2	/	-20	109*	53	39*	105*
O=C1NC(=O)C(CCc2ccncc2)(CCc2ccncc2)C(=O)N1c1ccccc1F	/	/	6	/	/	/	/	/
O=C(Cc1cccnc1)N1CCCCN2[C@H](C1)[C@@H](c1ccc(C#CC3CCCC3)cc1)[C@@H]2CO	102*	0	/	-28	107*	32	25	104*
O=C(Cc1ccncc1)N1CCCCN2[C@@H](CO)[C@@H](c3ccc(-c4ccncc4)cc3)[C@@H]2C1	85	0	/	5	/	/	/	/
COC(=O)C[C@H]1CC[C@@H]2NC[C@H](O)COC[C@H]2O1	105*	-1	/	-8	15	18	-7	16
CC(=O)c1c(C)n(Cc2ccccc2)c2c(Cl)c(Cl)c(Cl)c(OCC(=O)O)c12	/	/	3	/	/	/	/	/
COc1ccc(CN2CCN(CCO)CC2)c(OC)c1C	/	/	0	/	/	/	/	/
COc1cccc(-c2ccc([C@H]3[C@@H](CO)N4CCCCN(C(=O)Cc5ccncc5)C[C@H]34)cc2)c1	107*	-1	/	-39	110*	61	20	48*
COC(=O)[C@@H]1[C@@H](CO)[C@@H]2Cn3c(ccc(C4=CCCCC4)c3=O)[C@H]1N2Cc1ccccn1	95	0	/	10	/	/	/	/
COc1ccc(C#Cc2ccc([C@H]3[C@H](CO)N4CCCCN(C(=O)Cc5ccncc5)C[C@@H]34)cc2)cc1	106*	-2	/	-62	108*	81	20	105*
CC1CCC/C=C/C2CC(O)CC2C(O)/C=C\C(=O)O1 (configuration not stated)	/	/	1	/	/	/	/	/
COc1ccc(-c2ccc([C@H]3[C@@H](CO)N4CCCCN(C(=O)Cc5ccccc5)C[C@@H]34)cc2)cc1	102*	0	/	-51	107*	106*	19	?
Cc1ccc2c(c1)-c1cc(C)nn1C(c1cccnc1)N2 (configuration not stated)	/	/	-1	/	/	/	/	/
COC(=O)[C@H]1[C@H](CO)[C@H]2Cn3c(ccc(C4=CCCCC4)c3=O)[C@@H]1N2Cc1ccccn1	101*	4	/	8	-20	-4	-4	4
C=CC1CN2CCC1CC2C(OC(=O)c1ccco1)c1ccnc2ccccc12 (configuration not stated)	/	/	4	/	/	/	/	/
O=C1Nc2cc(Cl)c(Cl)cc2N2CCNCC12 (configuration not stated)	/	/	2	/	/	/	/	/
CCCC#Cc1ccc([C@@H]2[C@@H](CO)N3CCCCN(C(=O)Cc4ccccn4)C[C@@H]23)cc1	110*	1	/	-55	?	57	22	13
SMILES	T cruzi growth-1	GASC1 inh	IDH1 mut inh	Pf Dd2 growth	T cruzi growth-2	T cruzi growth-3	3T3 cytotox	NIH3T3 tox 2
O=C(Cc1ccccc1)N1CCCCN2[C@H](CO)[C@H](c3ccc(-c4ccccc4)cc3)[C@@H]2C1	5	-2	/	23	/	/	/	/
N#Cc1cccc(-c2ccc([C@H]3[C@@H](CO)N4CCCCN(C(=O)Cc5ccccc5)C[C@H]34)cc2)c1	109*	-1	/	6	111*	81	19	56*
COc1ccc(C#Cc2ccc([C@@H]3[C@H](CO)N4CCCCN(C(=O)Cc5ccccc5)C[C@@H]34)cc2)cc1	112*	-1	/	-77	101*	105*	22	106*
COc1ccc(C#Cc2ccc([C@@H]3[C@H](CO)N4CCCCN(C(=O)Cc5ccncc5)C[C@@H]34)cc2)cc1	112*	0	/	-71	103*	86	15	104*
O=C(Cc1ccccc1)N1CCCCN2[C@@H](CO)[C@H](c3ccc(C#Cc4ccccc4)cc3)[C@@H]2C1	111*	?	/	-60	108*	105*	43*	103*
O=C(Cc1ccccc1)N1CCCCN2[C@H](CO)[C@H](c3ccc(C#Cc4ccccc4)cc3)[C@@H]2C1	120*	2	/	-24	102*	115*	27	103*
O=C(Cc1ccccn1)N1CCCCN2[C@H](CO)[C@H](c3ccc(-c4ccccc4)cc3)[C@H]2C1	41	-1	/	-13	/	/	/	/
COC1CC(OC2C(C)OC(OC3C(C)OC(OC4C(C)OC(O[C@H]5CC[C@@]6(C)C(=CC[C@]7(O)C6CC(OC(=O)c6ccccc6)[C@@]6(C)[C@]7(O)CC[C@@]6(O)C(C)=O)C5)CC4OC)CC3OC)CC2OC)OC(C)C1O (some centres not stated)	/	/	1	/	/	/	/	/
